# Measurements published in the EternaBench riboswitch data.
# Test system: MS2 coat protein
# Assay: apparent Kd, MS2 coat protein; higher = weaker binding; RNA-MaP array; FMN 200 µM where present
# Summary of the method: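 The titrant was SNAP-549-labelled MS2 coat protein, run from 0.7 or 1.5 nM in doubling steps to 3 µM. It was applied to designs transcribed by stalled E. coli RNA polymerase on Illumina sequencing-chip clusters, without ligand first and then with constant ligand, in 100 mM Tris-HCl pH 7.5, 80 mM KCl, 4 mM MgCl2, BSA, DTT, yeast tRNA and Tween-20. The apparent Kd is the median of filtered per-cluster binding-curve fits, with green signal normalised to red-channel RNA signal and control-cluster median Fmax.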
# [1] = designed as: OFF switch for flavin mononucleotide, no ligand
# [2] = ligand present: flavin mononucleotide, designed as: OFF switch for flavin mononucleotide
# [3] = designed as: ON switch for flavin mononucleotide, no ligand
# [4] = ligand present: flavin mononucleotide, designed as: ON switch for flavin mononucleotide
Sequence,apparent Kd [1] [µM],apparent Kd [2] [µM],apparent Kd [3] [µM],apparent Kd [4] [µM]
AGCGUGUAAGGAUAUACGUCGGAUAGCGAAUGCUGUCCCUAGUAGAAGGUACAUGAGGAUCACCCAUGUGUCCA,0.0233,0.0701,–,–
GUGCGGUAGGAGAAGGACGGAGGCUUCUUUUCAUACAUGAGGAUCACCCAUGUAGGAUAUCCUACCUCACGCGGCCUACUACUG,0.00836,0.0077,–,–
GAUCAGAUAGGAUAUACAGGCUCGUCUUUAUAUUGAUCCCGACAUGAGGAUCACCCAUGUAGAAGGAUCAGAUC,0.0164,0.0457,–,–
GGUACCAACACAGGAUAUGCUAUCCUUUGGGUAGCAGAAGGGUGAAACAUGAGGAUCACCCAUGUGGUGCCAGGGCGUGAGCCC,–,–,1.46,0.0962
ACAUGAGGAUCACCCAUGUAAAAUGAAGAAGGUAUAUACUUGAGGAUCACCCAUGUACAUGGGAAUAAGGAUAUUCUAAUAAUU,–,–,0.0135,0.0126
UAAUAAAACGAUCGGCGGUCCAUACAUGAGGAUCACCCAUGUAGAAGGGACUCUACAAAGUAGAGUCAGGAUAUACAAGAUCGA,0.00819,0.108,–,–
AUUACAAUUUUAUACAUGAGGAUCACCCAUGUUAUAAGUCAUGAGGAUAUGGUAUUGUAGUUAUUCCAGAAGGCAUUUAGCUAA,–,–,0.00875,0.00764
AAUAGGCGAGGAUAUACAUGAGGAUCACCCAUGUAAGUAAGCCUGGCUGAAACUAAAUGUAGAAGGCGCAAUAA,0.0143,0.0431,–,–
CCUAGUUGGUAAGGAUAUCCUACACUGUUCUGACCCGUGCAAGCUACAUGAGGAUCACCCAUGUGGGAGAAGGUGCGUCGACGC,0.024,0.0249,–,–
AUUUAGUGCGAGAAGGCGUGGUCACAUGAGGAUCACCCAUGUCAGUACACGAGGAUAUCGUUUCGCUGUGUAAACACAAGCGAC,–,–,0.0403,0.00615
AUCAGCUCGUCAGGAUAUACGUCACUGCGUCACCAGUGUGGUAAGAUCACAUGAGGAUCACCCAUGUAGAAGGGACGAGCUGAU,0.0154,0.287,–,–
AUAAACGCAGGAUAUACAUGAGGAUCACCCAUGUCCGCGCUUGUUGCGGGCACCUGAUGUAGAAGGGCGGGCGC,0.214,0.184,–,–
AAACCGUAAAUGCGGGCAUGUACACAGGAUAUCCCGUGACAUGAGGAUCACCCAUGUAACACAUUGGAGAAGGGUGUUCACGUA,–,–,0.177,0.0196
GCAUGACAAAGUCAUGCAAUACGAACAUGAGGAUCACCCAUGUAGGAUAUGCUACUCAAAGAGUAGCAGAAGGACAUGUGCCUU,0.0361,0.288,–,–
GAAUGUCGGGUAGGAUAUGACUUGCCACGGAGGUCAGAAGGGCCACGACAUGAGGAUCACCCAUGUACUGUAUUCCUUUUUCAA,0.0253,0.0981,–,–
GGACGUCACAUUAACAUGAGGAUCACCCAUGUCUCUAGACAUGAGGAUAUGGAUCCUAAUUGGAUCCAGAAGGCAUGGACGUCC,–,–,1.03,0.143
ACAAAUCCUGACAUGAGGAUCACCCAUGUUAGAUUGUUAUGUCAGGAUAUUAUCUGGCAACCAGAUGAGAAGGGACGAUUUGUG,–,–,0.722,0.0647
GUACAUACAAAGUUACAUGAGGAUCACCCAUGUUUAUUGGGAAGAAGGGUAACAUUAUUAGAUGUAUAGGAUAUUUCACAAUUG,–,–,0.511,0.316
GUAGAGUAGUGAGGAUAUACGAGCACGAUAGUGCGGCGAUCCAAUAAUACAUGAGGAUCACCCAUGUAGAAGGCACUUCUCUAC,0.00743,0.0812,–,–
CCUCUACAUGAGGAUCACCCAUGUGAGGAUAUGCGAGGCGCGCUCGAUGAGCACGCCGGUAGAAGGCAUGUGGU,0.0238,0.0516,–,–
GGAUCGAUAGUGAGGAUAUACCACUGGAUACAGUGGUAGAAGGCACAUGAGGAUCACCCAUGUCCUAACGAUCC,0.0206,0.0994,–,–

Sequence,apparent Kd [1] [µM],apparent Kd [2] [µM],apparent Kd [3] [µM],apparent Kd [4] [µM]
GUUAGACAUGAGGAUCACCCAUGUGAGGAUAUGAUGUGAAUAAAUAAUUAAUUAAGUAUCAGAAGGCACAUAUG,0.129,0.149,–,–
UAUUAUUUAUGAUAUUAUGACAGUAGAAGGCUAUACAUGUUGAUACAUGAGGAUCACCCAUGUAUAGAGGAUAUAUACAUAAAU,1.01,0.884,–,–
CACGAUCAUGUAGGAUAUAUACUGGAAUACAGUAUAGAAGGACAUGAGGAUCACCCAUGUUAUGUGCCUCCAAGUAAGAUCGUG,0.0177,0.0232,–,–
AGCUAGUGAGGAUAUACAAGAAUAUAAACGAACAUAAAGGGACAUGAGGAUCACCCAUGUAGAAGGCACUAGCA,0.0376,0.243,–,–
UGGUACAUCGGAGGAUAUCAUGUAGAGACAUGAGGAUCACCCAUGUCGAUGGAGACAUCGGAGAUUGAGAAGGCCGAUGUACCU,–,–,0.109,0.0222
ACAGACCAACAGAAGGGUGAGGUGUUGUUCUUCACAGGAUAUGUUGGCAACAUGAGGAUCACCCAUGUUGGUUUUGAAGUACGU,–,–,0.0163,0.00468
AGAUUCAUGGCCCGUUUGGGCUCACAUGAGGAUCACCCAUGUGAGGAUAUGACGUACCUGACUCGUCAGAAGGCGCAUGCGAAA,0.00748,0.0157,–,–
GGUACUCAAAGAGUACCAAUACGAACAUGAGGAUCACCCAUGUAGGAUAUGCUACUCAAAGAGUAGCAGAAGGAUAUGAUGUAU,0.0397,0.0449,–,–
UUGGACGUCGUAGGAUAUGCAGGAUAUUCCUACAUGAGGAUCACCCAUGUUGACAUGGAAGAAGGACAGAAGGACGAUGUCCAU,–,–,0.011,0.00538
GACUGAUUGUAGAAGGUACUUAAUAAUAUUUAAUAACUCAUGUGACAUGAGGAUCACCCAUGUAGUAAGGAUAUACAUAUCUCA,–,–,0.211,0.0795
AUACAUGAGGAUCACCCAUGUUACUGGGUCUAUAUAGAACGUAGAAGGAUGAUAUUAUAAAUAUCAUAGGAUAUACUAUAUUGU,0.0327,0.032,–,–
GGUUGGCGAGGAUAUACAUGAGGAUCACCCAUGUGGUCCUGUGGCUGGUAAAACCUUUGUAGAAGGCGCGGGUC,0.215,0.24,–,–
AGUCGGUUCUUUUAACAUGAGGAUCACCCAUGUAUUUGCAACUAGGAUAUCGAUAAUUAUUUCGUCGAGAAGGAGUAUACAUAA,0.0242,0.0385,–,–
CCCUCACAUGAGGAUCACCCAUGUGAGGAUAUGCAUUCCAAAGCGAGCUUUGAGAAGAGUAGAAGGCACUGGUG,0.0171,0.0199,–,–
CAGGACAGAGGAUAUACAUAGAUACAGAUUCAUGUAGAACUACAUGAGGAUCACCCAUGUAGAAGGCUGACCUG,0.0285,0.221,–,–
ACAUGAGGAUCACCCAUGUUCACAUAGGAUAUUGAUUAUAUUGGUUUAAGAAUAGUAAUUAACCUCAAGAAGGAUGCCUGAUCU,–,–,0.0149,0.012
CGCAUGCGUAGUAUUAGUUGUUGACAGGAUAUGACAUGAGGAUCACCCAUGUGUAUUAAGAAGUGUCAGAAGGGUCUCGUUGCG,0.00653,0.00973,–,–
UGUUGUUCAGGAUAUGAUGUAUAAUACAUGAGGAUCACCCAUGUGGGUCCUGAUUUGGCGUCAGAAGGGAAUGUUG,0.0883,0.146,–,–
ACAUGUUUUGUAGGAUAUCACUAGUUGUGUUAUAUAUUUGUUAUAAUGUAUUGAGAAGGACAUUUACAUGAGGAUCACCCAUGU,–,0.00744,–,–
UUAGGACGAAACAUGAGGAUCACCCAUGUGUUAUAAUUAAUAUAGGAUAUGUUUAUACUUUUUGGGCAGAAGGAUGAUAUUGCU,–,–,0.0198,0.0168
UGUUUUCAUGUAGGAUAUGCUUGUCGUAGAUACGCAGAAGGACAUGAGGAUCACCCAUGUUAAAGCGACAGAGUAUAGAUUCUU,0.0163,0.0223,–,–
